The source of these data is ChEMBL document CHEMBL5030525, “Design, synthesis and antitumor activity evaluation of trifluoromethyl-substituted pyrimidine derivatives” (Bioorg Med Chem Lett, 2021).

Broadly, the IC50 is the point on the concentration scale where inhibition reaches its midpoint.

Series [1] can be described thus: Selectivity index, ratio of IC50 for cytotoxicity against human GES1 cells to IC50 for antiproliferative activity against human NCI-H1975 cells. In kind it is toxicity, cell-based. The following applies: GES1 cells versus NCI-H1975 cells, read-out: Ratio IC50. In a few lines:
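Ratio of GES-1 IC50 to H1975 IC50. Both came from the 72 h MTT assay, with IC50 as the mean ± SD of three separate experiments.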

The test system of series [2] is PC-3. As to the kind of experiment: Antiproliferative activity against human PC-3 cells assessed as inhibition of cell growth measured after 72 hrs by MTT assay. The following applies: PC-3, 72 h. In kind it is functional, cell-based. A digest of the protocol: (§1)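 Cells in log phase were seeded at 3000–5000 per well and cultured 24 h at 37 °C, then exposed to a range of compound concentrations in fresh medium for 72 h. MTT was added and incubated 4 h at 37 °C, formazan was dissolved in DMSO, and absorbance was read at 490 nm. IC50 was taken from survival rate, as mean ± SD of three independent experiments. Stocks were 10 mM in DMSO.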

Series [3] has as its system NCI-H1975. As to the kind of experiment: Antiproliferative activity against human NCI-H1975 cells assessed as inhibition of cell growth measured after 72 hrs by MTT assay. Format: functional, cell-based. The following applies: NCI-H1975, 72 h. In a few lines: as §1
In general terms: Formazan colour is commonly taken as a measure of viable cells.

The subject of series [4] is GES1. The series is described as follows: Cytotoxicity against human GES1 cells assessed as reduction in cell viability measured after 72 hrs by MTT assay. Format: cell-based. The following applies: GES1, 72 h. A digest of the protocol: as §1
The test system of series [5] is MCF7. As to the kind of experiment: Antiproliferative activity against human MCF7 cells assessed as inhibition of cell growth measured after 72 hrs by MTT assay. Format: functional, cell-based. The following applies: MCF7, 72 h. A digest of the protocol:
as §1

The subject of series [6] is MGC-803. The series is described as follows: Antiproliferative activity against human MGC-803 cells assessed as inhibition of cell growth measured after 72 hrs by MTT assay. In kind it is functional, cell-based. The following applies: MGC-803, 72 h. A digest of the protocol: as §1

Take `O=c1[nH]cc(F)c(=O)[nH]1` [FLUOROURACIL]: the selectivity ratio in series [1] came out at 2.06. Also, the IC50 in series [2] is 6.23 µM; in series [3] it was 9.37 µM; in series [4], 19.3 µM; in series [5], 8.77 µM; in series [6], 9.05 µM.

On to `C=CC(=O)Nc1cccc(Nc2cc(C(F)(F)F)nc(SCc3ccccc3Br)n2)c1`, for which the concentration for half-maximal inhibition (IC50) stood at 8.17 µM in series [2], 9.62 µM in series [3], 20.2 µM in series [5] and 30.9 µM in series [6].

As for `Cc1ccc(Nc2cc(C(F)(F)F)nc(SCc3ccc(C(F)(F)F)cc3)n2)cc1`, the IC50 in series [2] was 16.5 µM; in series [3], 20.6 µM; in series [5], over 50 µM; in series [6], 32.3 µM.

As to `C=CC(=O)Nc1cccc(Nc2cc(C(F)(F)F)nc(SCc3ccc(Br)cc3)n2)c1`, the IC50 worked out at 6.32 µM in series [2], 6.44 µM in series [3], 11.7 µM in series [5] and 29.4 µM in series [6].

Regarding `C=CC(=O)Nc1cccc(Nc2cc(C(F)(F)F)nc(SCC3CCOCC3)n2)c1`, the IC50 in series [2] is 8.96 µM; in series [3] it was 16.3 µM; in series [5], 17.7 µM; in series [6], 28.3 µM.

In the case of `FC(F)(F)c1ccc(CSc2nc(N3CCSCC3)cc(C(F)(F)F)n2)cc1`, the concentration for half-maximal inhibition (IC50) in series [2] was 46.8 µM; in series [3], over 50 µM; in series [5], over 50 µM; in series [6], 44 µM.

For `C=CC(=O)Nc1cccc(Nc2cc(C(F)(F)F)nc(SCc3ccc(F)cc3)n2)c1`, the concentration for half-maximal inhibition (IC50) was found to be 9.22 µM in series [2], 10.1 µM in series [3], 14.9 µM in series [5] and 9.25 µM in series [6].

Regarding `Nc1cccc(Nc2cc(C(F)(F)F)nc(SCc3ccc(C(F)(F)F)cc3)n2)c1`, the 50% inhibitory concentration (IC50) was 23.2 µM in series [2], 23.6 µM in series [3], 13.5 µM in series [5] and 8.97 µM in series [6].

As for `FC(F)(F)c1ccc(CSc2nc(Sc3ncccn3)cc(C(F)(F)F)n2)cc1`, the concentration for half-maximal inhibition (IC50) in series [2] was over 50 µM; in series [3], 14 µM; in series [5] it was over 50 µM; in series [6] it was 28.6 µM.

As to `C=CC(=O)Nc1cccc(Nc2cc(C(F)(F)F)nc(SCc3ccc(Cl)cc3Cl)n2)c1`, the IC50 in series [2] worked out at 6.66 µM; in series [3] it was 15.3 µM; in series [5] it was 6.25 µM; in series [6], 18.6 µM.

For `C=CC(=O)Nc1cccc(Nc2cc(C(F)(F)F)nc(SCc3ccc(C(F)(F)F)cc3)n2)c1`, the selectivity ratio in series [1] turned out to be 6.6. Also, the IC50 in series [2] worked out at 5.65 µM; in series [3], 4.77 µM; in series [4], 31.5 µM; in series [5] it was 7.08 µM; in series [6], 9.8 µM.

With `Fc1ccc(Nc2cc(C(F)(F)F)nc(SCc3ccc(C(F)(F)F)cc3)n2)cc1Cl`, the IC50 was 35 µM in series [2], 22.1 µM in series [3], over 50 µM in series [5] and 41.4 µM in series [6].

As to `Fc1ccc(Nc2cc(C(F)(F)F)nc(SCc3ccc(C(F)(F)F)cc3)n2)cc1`, the IC50 in series [2] is 14.1 µM; in series [3], 17.4 µM; in series [5], over 50 µM; in series [6], 19.2 µM.

On to `C=CC(=O)Nc1cccc(Nc2cc(C(F)(F)F)nc(SCc3ccccc3C)n2)c1`, for which the 50% inhibitory concentration (IC50) in series [2] came to 15.1 µM; in series [3], 14.6 µM; in series [5] it was 33.6 µM; in series [6], 18.2 µM.

With `FC(F)(F)c1ccc(CSc2nc(Sc3nnnn3-c3ccccc3)cc(C(F)(F)F)n2)cc1`, the half-inhibitory concentration (IC50) in series [2] turned out to be 45.3 µM; in series [3], 24.3 µM; in series [5], 39.5 µM; in series [6], 12.4 µM.

Take `C=CC(=O)Nc1cccc(Nc2cc(C(F)(F)F)nc(SCc3ccc(OC)cc3)n2)c1`: the IC50 was found to be 15.8 µM in series [2], 10.2 µM in series [3], 7.59 µM in series [5] and 15.1 µM in series [6].

In the case of `C=CC(=O)Nc1cccc(Nc2cc(C(F)(F)F)nc(SCc3ccccc3)n2)c1`, the IC50 in series [2] worked out at 14.2 µM; in series [3], 21.9 µM; in series [5] it was 19.1 µM; in series [6], 22.3 µM.

For the compound `FC(F)(F)c1ccc(CSc2nc(N3CCN(c4ccccn4)CC3)cc(C(F)(F)F)n2)cc1`, the half-inhibitory concentration (IC50) was over 50 µM in series [2], 17.4 µM in series [3], over 50 µM in series [5] and 23.5 µM in series [6].

As to `FC(F)(F)c1ccc(CSc2nc(Nc3nnn[nH]3)cc(C(F)(F)F)n2)cc1`, the half-inhibitory concentration (IC50) in series [2], in series [3], in series [5] and in series [6] was over 50 µM throughout.

Turning to `C=CC(=O)Nc1cccc(Nc2cc(C(F)(F)F)nc(SCc3cccc(C)c3)n2)c1`, the IC50 in series [2] stood at 9.05 µM; in series [3], 13.2 µM; in series [5] it was 26.7 µM; in series [6] it was 12.6 µM.
